Reference: article PMC12853403 (ACS infectious diseases, 2025)

Legend:
[1] = tested on: E. multilocularis protoscoleces; assay: Cestode motility assay on protoscoleces; assay type: cell-based; details: Echinococcus multilocularis, read-out: EC50, motility of E. multilocularis protoscoleces
Se.TRPMPZQ = assay: Functional profiling; assay type: cell-based, Spirometra erinaceieuropaei
Eg.TRPMPZQ = Eg.TRPMPZQ (Echinococcus granulosus, UniProt W6UVV9); assay: Ca2+ reporter assay in HEK293 cells, Eg.TRPMPZQ; assay type: cell-based; details: EC50 at Eg.TRPMPZQ / EC50 at Sm.TRPMPZQ
[2] = cited from earlier work
[3] = cited from earlier work; remark: listed apart in the source
Sm.TRPMPZQ[D1677E] = assay: Functional profiling at Sm.TRPMPZQ[D1677E] mutant; assay type: cell-based, Schistosoma mansoni; details: construct lacks the cestode-specific S1 histidine
Procedure, shortened: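 Transiently transfected HEK293 cells (Lipofectamine-2000) replated after 24 h at 20,000 cells/well. 24 h later, loaded with Fluo-4 NW for 1 h at 37 °C in HBSS with 2.5 mM probenecid and 20 mM HEPES. FLIPR Ca2+ read at room temperature: 20 s baseline, then compound, then 250 s. Peak minus basal, normalized to (±)-PZQ at the same channel. Three-parameter fit, bottom fixed at 0%. EC50 mean ± SEM, n ≥ 3 transfections.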

[4] = in humans; cited from earlier work

O=C(C1CCCCC1)N1CC(=O)N2CCc3ccccc3[C@@H]2C1 [(R)-PZQ]
EC50 [1]: 7.7 ± 1.3 nM
EC50 (Se.TRPMPZQ; read-out: EC50 at Se.TRPMPZQ, mean ± SEM): 1000 ± 300 nM
efficacy (Bmax) at Se.TRPMPZQ (Se.TRPMPZQ; relative to (R)-PZQ at Eg.TRPMPZQ): 17 ± 0.8 % of (R)-PZQ at Eg.TRPMPZQ
difference in potency between Eg.TRPMPZQ and Sm.TRPMPZQ (Eg.TRPMPZQ): ~ 4 fold

O=C(C1CCCCC1)N1CC(=O)N2CCc3ccccc3[C@H]2C1 [(S)-PZQ]
difference in potency between Eg.TRPMPZQ and Sm.TRPMPZQ (Eg.TRPMPZQ): ~ 100 fold

O=C(C1CCCCC1)N1CC(=O)N2CCCc3ccccc3C2C1 (stereo not shown) [epsiprantel]
absorption from the gastrointestinal tract [2]: poorly absorbed
solubility [3]: very insoluble

O=C(C1CCCCC1)N1CC(=O)N2CCc3ccccc3C2C1 (stereo not shown) [PZQ, praziquantel]
activity at Sm.TRPMPZQ[D1677E] mutant (Sm.TRPMPZQ[D1677E]): unable to be activated
agonist character at Se.TRPMPZQ (Se.TRPMPZQ): partial agonist
half time [4]: 2 to 3 h
